The nature of data set [1]: Antioxidant activity assessed as PYR quenching after 180 mins by HPLC analysis. The class given is functional. Set-up: concentration or dose not given beside the values. In outline:
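Pyridoxal used as the target aldehyde under the same incubation (180 min). Consumption determined by HPLC with fluorimetric detection. Expressed as % aldehyde consumed versus a blank incubated without compound.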

Data set [2] is described as follows: Antioxidant activity assessed as HNE quenching at 1 mM after 180 mins by HPLC analysis. The format is functional. In outline: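 HNE consumption measured with dipeptide at 1 mM in 10 mmol PBS pH 7.4, 180 min at 37 °C. Remaining HNE measured by reversed-phase HPLC with PDA detection at 224 nm. Column at 37 °C. Isocratic H2O/CH3CN/HCOOH 40/60/0.1. Result given as % aldehyde consumed relative to a blank without compound.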

Data set [3] can be described thus: Selectivity ratio of antioxidant activity assessed as HNE quenching to antioxidant activity assessed as PYR quenching. In outline: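 Ratio of % HNE quenched to % pyridoxal quenched. Both measured after 180 min incubation, with % consumption taken against blanks without compound.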
The nature of data set [4]: Stability in human serum assessed as compound remaining at 50 uM after 30 mins by LC-MS analysis. The settings on record: read-out: Stability. The format is ADME, cell-free.

Residues, ends and D or L forms follow the SMILES beside them.

For the molecule `NC(=O)[C@H](Cc1cnc[nH]1)NC(=O)[C@@H](N)CC(=O)O`, the Activity amounted to 1.49% in data set [1] and 5.99% in data set [2]. In addition, in data set [3], the Selectivity ratio stood at 5.16.

In the case of `COC(=O)[C@@H](Cc1cnc[nH]1)NC(=O)[C@@H](N)CCCCN`, the Activity came to 0.35% in data set [1] and 10.2% in data set [2]. Further, in data set [4], the remaining at 0.5 h, 50 µM was 90.5%. In addition, the Selectivity ratio in data set [3] stood at 29.1.

Regarding `NC(=O)[C@H](Cc1cnc[nH]1)NC(=O)[C@@H](N)Cc1c[nH]c2ccccc12`, the Activity in data set [1] worked out at 1.86%; in data set [2] it was 8.62%. Further, the Selectivity ratio in data set [3] is 6.01.

On to `COC(=O)[C@@H](Cc1cnc[nH]1)NC(=O)[C@@H](N)Cc1cnc[nH]1`, for which the Activity in data set [1] was determined as 7.7%; in data set [2], 8.86%. The Selectivity ratio in data set [3] came out at 1.15.

`CC[C@H](C)[C@H](N)C(=O)N[C@@H](Cc1cnc[nH]1)C(N)=O`: the figures for the Activity in data set [1] and in data set [2] were 2.02% and 7.09%, respectively. Besides, the Selectivity ratio in data set [3] stood at 3.51.

Turning to `NC(=O)[C@H](Cc1cnc[nH]1)NC(=O)[C@@H](N)Cc1cnc[nH]1`, the Activity in data set [1] is 7.86%; in data set [2], 9.81%. Besides, the Selectivity ratio in data set [3] came out at 1.35.

On to `COC(=O)[C@@H](Cc1cnc[nH]1)NC(=O)[C@@H](N)CO`, for which the Activity in data set [1] is 2.08%; in data set [2], 5.91%. Moreover, in data set [3], the Selectivity ratio was 2.84.

On to `C[C@@H](O)[C@H](N)C(=O)N[C@H](Cc1cnc[nH]1)C(N)=O`, for which the Activity in data set [1] came out at 6.62%; in data set [2], 12.1%. The Selectivity ratio in data set [3] worked out at 1.83.

Regarding `NC(=O)CC[C@H](N)C(=O)N[C@@H](Cc1cnc[nH]1)C(N)=O`, the results for the Activity in data set [1] and in data set [2] were 2.65% and 9.37%, respectively. The Selectivity ratio in data set [3] turned out to be 3.54.

For `COC(=O)[C@@H](Cc1cnc[nH]1)NC(=O)[C@@H](N)Cc1ccc(O)cc1`, the results for the Activity in data set [1] and in data set [2] were 1.29% and 27.4%, respectively. Further, the remaining at 0.5 h, 50 µM in data set [4] came to 40.5%. Moreover, in data set [3], the Selectivity ratio was 21.3.

Turning to `COC(=O)[C@H](Cc1cnc[nH]1)NC(=O)[C@@H](N)CCSC`, the Activity in data set [1] came out at 2.61%; in data set [2] it was 0.17%. The Selectivity ratio in data set [3] came to 0.07.

As for `COC(=O)[C@@H](Cc1cnc[nH]1)NC(=O)[C@@H](N)CC(N)=O`, the Activity came to 1.14% in data set [1] and 9.5% in data set [2]. In data set [3], the Selectivity ratio turned out to be 8.33.

As to `COC(=O)[C@H](Cc1c[nH]cn1)NC(=O)[C@@H](N)Cc1c[nH]c2ccccc12`, the values for the Activity in data set [1] and in data set [2] were 4.2% and 11.7%, respectively. Also, the Selectivity ratio in data set [3] amounted to 2.79.

On to `COC(=O)[C@@H](Cc1cnc[nH]1)NC(=O)[C@@H](N)Cc1c[nH]c2ccccc12`, for which the Activity in data set [1] came to 5.81%; in data set [2] it was 18.8%. Also, the Selectivity ratio in data set [3] was determined as 3.24.

On to `C[C@@H](O)[C@H](N)C(=O)N[C@@H](Cc1cnc[nH]1)C(N)=O`, for which the Activity in data set [1] came to 1.42%; in data set [2], 3.9%. For the same molecule, in data set [3], the Selectivity ratio stood at 2.75.

For `COC(=O)[C@H](Cc1cnc[nH]1)NC(=O)[C@@H](N)Cc1cnc[nH]1`, the Activity in data set [1] came out at 1.82%; in data set [2], 6%. Moreover, in data set [3], the Selectivity ratio came out at 3.3.

Consider `NC(=O)[C@H](Cc1cnc[nH]1)NC(=O)[C@@H](N)CS`, for which the Activity in data set [1] was found to be 27.7%; in data set [2], 100%. In addition, the Selectivity ratio in data set [3] stood at 3.61.

Consider `NC(=O)[C@@H](Cc1cnc[nH]1)NC(=O)[C@@H](N)CC(=O)O`, for which the Activity in data set [1] came out at 1.16%; in data set [2], 5.98%. Besides, the Selectivity ratio in data set [3] is 4.02.

For `NCCCC[C@H](N)C(=O)N[C@@H](Cc1cnc[nH]1)C(N)=O`, the Activity in data set [1] amounted to 0.41%; in data set [2] it was 15.7%. Moreover, the remaining at 0.5 h, 50 µM in data set [4] turned out to be 67.7%. Further, the Selectivity ratio in data set [3] is 38.3.

With `NCCCC[C@H](N)C(=O)N[C@H](Cc1cnc[nH]1)C(N)=O`, the Activity in data set [1] was found to be 0.75%; in data set [2], 4.16%. In addition, the remaining at 0.5 h, 50 µM in data set [4] turned out to be 68%. In addition, the Selectivity ratio in data set [3] came out at 5.55.

As for `COC(=O)[C@@H](Cc1cnc[nH]1)NC(=O)[C@@H](N)CS`, the Activity is 40.8% in data set [1] and 100% in data set [2]. Further, the Selectivity ratio in data set [3] worked out at 2.45.

As for `NC(=O)[C@@H](Cc1cnc[nH]1)NC(=O)[C@@H](N)Cc1cnc[nH]1`, the Activity in data set [1] came out at 7.28%; in data set [2], 9.16%. Further, the Selectivity ratio in data set [3] was determined as 1.26.

`COC(=O)[C@@H](Cc1cnc[nH]1)NC(=O)[C@@H](N)CCSC`: the Activity turned out to be 3.11% in data set [1] and 1.81% in data set [2]. Moreover, the Selectivity ratio in data set [3] is 0.58.

As for `COC(=O)[C@H](Cc1cnc[nH]1)NC(=O)[C@@H](N)C(C)C`, the Activity stood at 0.87% in data set [1] and 4.97% in data set [2]. Further, in data set [3], the Selectivity ratio was 5.71.

Consider `COC(=O)[C@H](Cc1cnc[nH]1)NC(=O)[C@@H](N)CCC(=O)O`, for which the Activity in data set [1] is 0.76%; in data set [2], 12.2%. Further, the Selectivity ratio in data set [3] stood at 16.1.

`NCC(=O)N[C@@H](Cc1cnc[nH]1)C(=O)O` (H-Gly-His-OH): the Activity in data set [1] worked out at 3.77%; in data set [2], 9.11%. Besides, the Selectivity ratio in data set [3] turned out to be 2.42.

`COC(=O)[C@H](Cc1cnc[nH]1)NC(=O)[C@@H](N)CCCCN`: the Activity in data set [1] came out at 1.87%; in data set [2] it was 31.3%. For the same molecule, the remaining at 0.5 h, 50 µM in data set [4] worked out at 87.5%. Also, in data set [3], the Selectivity ratio is 16.7.

For the molecule `CC[C@H](C)[C@H](N)C(=O)N[C@H](Cc1cnc[nH]1)C(N)=O`, the Activity in data set [1] came to 0.59%; in data set [2], 5.13%. Besides, the Selectivity ratio in data set [3] turned out to be 8.69.

Turning to `COC(=O)[C@@H](Cc1cnc[nH]1)NC(=O)[C@@H](N)CCC(=O)O`, the results for the Activity in data set [1] and in data set [2] were 0.73% and 13.1%, respectively. For the same molecule, the Selectivity ratio in data set [3] is 18.

With `NC(=O)[C@@H](Cc1cnc[nH]1)NC(=O)[C@@H](N)CS`, the Activity is 37.2% in data set [1] and 100% in data set [2]. Further, in data set [3], the Selectivity ratio came out at 2.69.

For the molecule `NC(=O)[C@@H](Cc1cnc[nH]1)NC(=O)[C@@H](N)Cc1ccccc1`, the Activity in data set [1] came out at 0.7%; in data set [2], 6.7%. Besides, in data set [3], the Selectivity ratio is 9.57.

Consider `COC(=O)[C@H](Cc1cnc[nH]1)NC(=O)[C@@H](N)Cc1ccc(O)cc1`, for which the Activity in data set [1] is 4.02%; in data set [2] it was 12.5%. Besides, in data set [3], the Selectivity ratio amounted to 3.12.

With `NCCC(=O)N[C@@H](Cc1c[nH]cn1)C(=O)O`, the figures for the Activity in data set [1] and in data set [2] were 5.57% and 48.2%, respectively. In addition, the Selectivity ratio in data set [3] was 8.65.

For the molecule `N=C(N)NCCC[C@H](N)C(=O)N[C@@H](Cc1cnc[nH]1)C(N)=O`, the figures for the Activity in data set [1] and in data set [2] were 0.26% and 7.79%, respectively. The Selectivity ratio in data set [3] was 30.

Consider `NC(=O)[C@H](Cc1cnc[nH]1)NC(=O)[C@@H](N)Cc1ccccc1`, for which the Activity in data set [1] was 1.22%; in data set [2], 9.79%. The Selectivity ratio in data set [3] was found to be 8.02.

For `COC(=O)[C@@H](Cc1cnc[nH]1)NC(=O)[C@@H](N)C(C)C`, the Activity in data set [1] was determined as 3.62%; in data set [2], 16.9%. Further, the Selectivity ratio in data set [3] amounted to 4.67.

For the molecule `NC(=O)[C@@H](Cc1cnc[nH]1)NC(=O)[C@@H](N)Cc1c[nH]c2ccccc12`, the Activity in data set [1] was found to be 0.13%; in data set [2], 11.2%. Moreover, in data set [3], the Selectivity ratio worked out at 86.2.

Consider `COC(=O)[C@H](Cc1cnc[nH]1)NC(=O)[C@@H](N)CO`, for which the values for the Activity in data set [1] and in data set [2] were 0.1% and 5.18%, respectively. Besides, in data set [3], the Selectivity ratio was 51.8.

Turning to `COC(=O)[C@H](Cc1cnc[nH]1)NC(=O)[C@@H](N)CS`, the Activity in data set [1] worked out at 25.3%; in data set [2], 100%. The Selectivity ratio in data set [3] was found to be 3.96.

`N=C(N)NCCC[C@H](N)C(=O)N[C@H](Cc1cnc[nH]1)C(N)=O`: the Activity in data set [1] was found to be 0.43%; in data set [2], 12%. The Selectivity ratio in data set [3] was 27.9.

For the molecule `NC(=O)CC[C@H](N)C(=O)N[C@H](Cc1cnc[nH]1)C(N)=O`, the Activity in data set [1] amounted to 1.57%; in data set [2], 14.8%. Moreover, in data set [4], the remaining at 0.5 h, 50 µM was 81.3%. For the same molecule, in data set [3], the Selectivity ratio came to 9.4.

`COC(=O)[C@H](Cc1cnc[nH]1)NC(=O)[C@@H](N)CC(N)=O`: the figures for the Activity in data set [1] and in data set [2] were 1% and 9.59%, respectively. Further, the Selectivity ratio in data set [3] came out at 9.59.

For the origin of these results see ChEMBL document CHEMBL2407007, “Exploring the space of histidine containing dipeptides in search of novel efficient RCS sequestering agents” (Eur J Med Chem, 2013).
